# Experimental data from ChEMBL document CHEMBL3779860, “A Designed Tryptophan- and Lysine/Arginine-Rich Antimicrobial Peptide with Therapeutic Potential for Clinical Antibiotic-Resistant Candida albicans Vaginitis” (J Med Chem, 2016).
# Active and inactive are the calls of the source. The calls are words filed in the database; no cut-off is given here.
# Experiments:
# [1] = Induction of hemolysis in human RBC at 320 ug/mL after 30 mins; format: cell-based, Erythrocyte; conditions: red blood cells, read-out: Activity
# Outline: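 Serial dilutions were incubated with human erythrocytes for 30 min at 37°C. Supernatant absorbance was read at 540 nm after centrifugation. Hemolysis is expressed as % of the 1% Triton X-100 lysis value, pooled from three independent experiments. The highest concentration tested was 320 µg/mL.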
# Candida albicans [2] = experiment: Antimicrobial activity against antibiotic resistant Candida albicans clinical isolate 08030809 assessed as clone count at MIC after 3 hrs by colony counting assay (reference value: 3687 +/- 543 CFU); format: functional
# Candida albicans [3] = experiment: Antimicrobial activity against antibiotic resistant Candida albicans clinical isolate 08030809 assessed as clone count at 5 times MIC after 30 mins by colony counting assay (reference value: 156 +/- 16 CFU); format: functional
# Candida albicans [4] = experiment: Antimicrobial activity against antibiotic resistant Candida albicans clinical isolate 08030809 assessed as clone count at MIC after 1 hr by colony counting assay (reference value: 228 +/- 23 CFU); format: functional
# Bacillus subtilis = experiment: Antimicrobial activity against Bacillus subtilis assessed as inhibition of […] growth after 16 hrs by broth dilution method; format: functional
# Outline: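 Broth dilution in LB broth; 100 µL of 2 × 10^5 CFU/mL bacterial suspension plus 10 µL sample (stock series in 0.9% NaCl) in 90 µL broth, 37°C for 16 h. Growth read as A600; MIC is the lowest concentration completely inhibiting growth. Mean of three independent experiments run in duplicate.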
# Mus musculus [5] = experiment: Antiinflammatory activity in antibiotic resistant Candida albicans clinical isolate 08030809 induced mouse vaginitis model assessed as reduction in TNF-alpha secretion in vaginal tissue at 20 ug administered as intravaginal instillation measured on day 10 by ELISA; format: functional, Vagina
# Outline: (§1)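 Same estradiol-primed mouse model, infected intravaginally with C. albicans 08030809 and treated by intravaginal instillation (20 µL/mouse). Vaginal canals excised on day 10 of treatment and homogenised in 0.9% NaCl. Supernatant taken after 2,000 g for 15 min. TNF-α, IL-6, IL-1β and IL-10 measured by ELISA. Mean ± SE of three independent experiments; unpaired t-test versus vehicle.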
# Candida albicans [6] = experiment: Antimicrobial activity against antibiotic resistant Candida albicans clinical isolate 08030809 assessed as clone count at 10 times MIC after 10 mins by colony counting assay (reference value: 102 +/- 11 CFU); format: functional
# Candida albicans [7] = experiment: Antimicrobial activity against antibiotic resistant Candida albicans clinical isolate 08030809 assessed as clone count at 10 times MIC after 24 hrs by colony counting assay (Rvb > 10^5 CFU); format: functional
# Mus musculus [8] = experiment: Antiinflammatory activity in antibiotic resistant Candida albicans clinical isolate 08030809 induced mouse vaginitis model assessed as reduction in IL-1beta secretion in vaginal tissue at 20 ug administered as intravaginal instillation measured on day 10 by ELISA; format: functional, Vagina; outline: as §1
# Candida albicans [9] = experiment: Antimicrobial activity against antibiotic resistant Candida albicans clinical isolate 08030809 assessed as clone count at MIC after 30 mins by colony counting assay (reference value: 156 +/- 16 CFU); format: functional
# Candida albicans [10] = experiment: Antimicrobial activity against antibiotic resistant Candida albicans clinical isolate 08030809 in mouse vaginitis model assessed as decrease in colony count in lavage liquid of vagina at 20 ug administered as intravaginal instillation measured on day 16; format: functional
# Candida albicans [11] = experiment: Antimicrobial activity against antibiotic resistant Candida albicans clinical isolate 08030809 assessed as clone count at MIC after 10 mins by colony counting assay (reference value: 102 +/- 11 CFU); format: functional
# Candida albicans [12] = experiment: Antimicrobial activity against antibiotic resistant Candida albicans clinical isolate 08030809 assessed as clone count at 5 times MIC after 1 min by colony counting assay (reference value: 62 +/- 7 CFU); format: functional
# Mus musculus [13] = experiment: Antiinflammatory activity in antibiotic resistant Candida albicans clinical isolate 08030809 induced mouse vaginitis model assessed as reduction in IL-6 secretion in vaginal tissue at 20 ug administered as intravaginal instillation measured on day 10 by ELISA; format: functional, Vagina; outline: as §1
# Candida albicans [14] = experiment: Antimicrobial activity against antibiotic resistant Candida albicans clinical isolate 08030809 assessed as clone count at MIC after 24 hrs by colony counting assay (Rvb > 10^5 CFU); format: functional
# Candida albicans [15] = experiment: Antimicrobial activity against antibiotic resistant Candida albicans clinical isolate 08030809 in mouse vaginitis model assessed as decrease in colony count in lavage liquid of vagina at 20 ug administered as intravaginal instillation measured on day 11; format: functional
# Candida albicans [16] = experiment: Antimicrobial activity against antibiotic resistant Candida albicans clinical isolate 08030809 assessed as clone count at 10 times MIC after 1 hr by colony counting assay (reference value: 228 +/- 23 CFU); format: functional
# Candida albicans [17] = experiment: Antimicrobial activity against antibiotic resistant Candida albicans clinical isolate 08030809 compound treated in NaCl solution measured after 36 hrs by disc diffusion method; format: functional; conditions: isolate 08030809, 36 h
# Outline: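 Salt-tolerance test: peptide at 2 mg/mL was prepared in sterile ddH2O, in 150 mM NaCl, or in PBS (150 mM NaCl, 2.7 mM KCl, 1.5 mM KH2PO4, 8 mM K2HPO4, pH 7.2). Anti-C. albicans activity was then assessed by inhibition zone on Sabouraud medium with 0.7% agar.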
# Candida albicans [18] = experiment: Effect on cell membrane integrity in antibiotic resistant Candida albicans clinical isolate 08030809 at MIC measured every 2 mins upto 20 mins by SYTOX green nucleic acid staining-based fluorescence assay; format: functional, organism-based
# Outline: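 Exponential-phase C. albicans 08030809 was washed and resuspended at 10^6 CFU/mL in 10 mM PBS pH 7.4. Cells were loaded with 0.1 µM (final) SYTOX Green for 15 min at 37°C with shaking, then test samples were added. Fluorescence (ex 488/em 530 nm) was recorded every 2 min as RFU. Mean ± SE of five independent experiments.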
# Candida albicans [19] = experiment: Antimicrobial activity against antibiotic resistant Candida albicans clinical isolate 08030809 assessed as clone count at 5 times MIC after 10 mins by colony counting assay (reference value: 102 +/- 11 CFU); format: functional
# Candida albicans [20] = experiment: Antimicrobial activity against antibiotic resistant Candida albicans clinical isolate 08032815 after 16 hrs by broth dilution method; format: functional; conditions: isolate 08032815, 16 h
# Outline: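 Broth dilution MIC. Samples were serially diluted in 0.9% NaCl and mixed with Sabouraud broth and yeast suspension at 2 × 10^5 CFU/mL, then incubated 16 h at 28°C. Growth was read at 600 nm. MIC is the lowest concentration giving complete growth inhibition, reported as mean of three independent experiments.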
# [21] = Ratio of HC50 for human RBC to MIC for Candida albicans ATCC 2002
# Candida albicans [22] = experiment: Antimicrobial activity against antibiotic resistant Candida albicans clinical isolate 08030809 assessed as clone count at 5 times MIC after 1 hr by colony counting assay (reference value: 228 +/- 23 CFU); format: functional
# Candida albicans [23] = experiment: Antimicrobial activity against antibiotic resistant Candida albicans clinical isolate 08030809 assessed as clone count at 10 times MIC after 1 min by colony counting assay (reference value: 62 +/- 7 CFU); format: functional
# Candida albicans [24] = experiment: Antimicrobial activity against antibiotic resistant Candida albicans clinical isolate 08030809 in mouse vaginitis model assessed as colony count in lavage liquid of vagina at 50 ug administered as intravaginal instillation measured on day 16; format: functional
substance,measurement,setting,value
H-VKRWKKWRWKWKKWV-NH2,"hemolysis at 0.5 h, 320 ug/mL",[1],3.1%
same,Activity,Candida albicans [2],0 CFU
same,Activity,Candida albicans [3],0 CFU
same,Activity,Candida albicans [4],0 CFU
same,MIC,Bacillus subtilis,1.17 µg/mL
same,inhibition (INH),Mus musculus [5],32%
same,Activity,Candida albicans [6],4 CFU
same,Activity,Candida albicans [7],0 CFU
same,inhibition (INH),Mus musculus [8],44%
same,Activity,Candida albicans [9],0 CFU
same,inhibition (INH),Candida albicans [10],71%
same,Activity,Candida albicans [11],15 CFU
same,Activity,Candida albicans [12],10 CFU
same,inhibition (INH),Mus musculus [13],46%
same,Activity,Candida albicans [14],0 CFU
same,inhibition (INH),Candida albicans [15],37%
same,Activity,Candida albicans [16],0 CFU
same,MIC,Candida albicans [17],1.4 µg/mL
same,Activity,Candida albicans [18],Active
same,Activity,Candida albicans [19],9 CFU
same,MIC,Candida albicans [20],2.79 µg/mL
same,Ratio,[21],542
same,Activity,Candida albicans [22],0 CFU
same,Activity,Candida albicans [23],6 CFU
same,Activity,Candida albicans [24],2.9 ×10³ CFU/ml
